Drawing on ChEMBL document CHEMBL1138888, “Activity of and initial mechanistic studies on a novel antileishmanial agent identified through in silico pharmacophore development and database searching” (J Med Chem, 2006), this text covers IC50 and Activity for 23 compounds.

Activity calls are given as the source filed them. The calls are words filed in the database; no cut-off is given here.

In assay [1] the test system is Leishmania donovani. Briefly: Antileishmanial activity against Leishmania donovani axenic amastigotes. It counts as functional, organism-based. A digest of the protocol: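 L. donovani axenic amastigotes (MHOM/SD/62/1S-CL2D), adapted from promastigotes and kept at 37 °C in amastigote medium. 6 × 10^4 cells per well, 2-fold compound dilution series, 3 days at 37 °C in 5% CO2. Growth read by tetrazolium (CellTiter) absorbance at 490 nm. IC50 taken from a four-parameter dose-response fit; three or more separate experiments, error given as SD.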

Assay [2] relates to Leishmania mexicana. Briefly: Reduction in Leishmania mexicana infection in mouse J774 macrophage at 50 nM. It counts as functional. The arrangement: scale not given: the % may be the effect or the level left. A digest of the protocol:
(§1)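 J774 macrophages (1 × 10^5 per well) allowed to adhere overnight, then infected with 1 × 10^6 L. mexicana promastigotes (MNYC/BCZ/62/M379) overnight at 33 °C. After washing, treated with compound or 1% DMSO vehicle for 3 days at 33 °C, methanol-fixed and Giemsa-stained. Percent reduction of infection is relative to controls; average ± range of two experiments.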

In assay [3] the test system is Leishmania mexicana. Put plainly: Reduction in Leishmania mexicana infection in mouse J774 macrophage at 25 nM. The assay is classed as functional. The arrangement: scale not given: the % may be the effect or the level left. The method in brief: as §1
Assay [4] has as its system Leishmania mexicana. Put plainly: Reduction in Leishmania mexicana infection in mouse J774 macrophage at 125 nM. The assay is classed as functional. The arrangement: scale not given: the % may be the effect or the level left. The method in brief: as §1
The next assay deals with Vero. Put plainly: Antiproliferative activity against Vero cell. The assay is classed as functional, cell-based. The following applies: Chlorocebus sabaeus. A digest of the protocol: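 Vero cells grown in alpha-MEM with Glutamax-I, 10% heat-inactivated FBS, penicillin/streptomycin. 1 × 10^3 cells per well seeded with compounds over a 2-fold dilution series, run like the amastigote assay: 3 days at 37 °C, humidified, 5% CO2. Growth read by tetrazolium (CellTiter) absorbance at 490 nm. IC50 from four-parameter dose-response fit; three or more separate experiments.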

A further assay has as its system Leishmania sp. Briefly: Inhibition of Leishmania tarentolae tubulin assembly. It counts as functional. A digest of the protocol: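 Purified L. tarentolae tubulin at 1.5 mg/mL in […] pH 6.9 with 1 mM MgCl2, 1 mM EGTA, 10% DMSO and 1 mM GTP, incubated at 30 °C with or without compound (2 or 20 µM tested). Assembly followed as turbidity at 351 nm.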
The subject of assay [5] is Leishmania donovani. Briefly: Cell cycle arrest in Leishmania donovani promastigotes by accumulation at G2/S phase at 2 uM. The assay is classed as functional, organism-based. The following applies: in the assay text read “G2/M phase” for “G2/S phase”. The method in brief: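 L. donovani promastigotes at 5 × 10^6 cells/mL in RPMI-based promastigote medium with 10% HI-FBS, treated or given vehicle (1% DMSO) for 2 days at 25 °C. Cells then methanol-fixed and stained with propidium iodide (10 µg/mL) with Triton X-100 and RNase A. DNA content per cell measured by flow cytometry; histograms representative of three experiments.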

Assay [6] relates to Leishmania mexicana. Briefly: Reduction in Leishmania mexicana infection in mouse J774 macrophage at 8 uM. The assay is classed as functional. The arrangement: scale not given: the % may be the effect or the level left. A digest of the protocol: as §1
The subject of assay [7] is Leishmania donovani. Put plainly: Reduction in Leishmania donovani load in infected BALB/c mouse at 50 mg/kg/day, ip. The assay is classed as functional. The following applies: route intraperitoneal. The method in brief: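 BALB/c mice, 12 weeks old, infected i.v. (tail vein) with 1 × 10^7 hamster-spleen-derived L. donovani amastigotes. After 7 days, dosed i.p. daily for 5 days in 0.5% methylcellulose/0.1% Tween-80/10% DMSO in water; vehicle controls run. Killed 4 days after treatment. Liver burden scored as LDUs from Giemsa-stained smears; mean ± SD of five mice.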

For assay [8], the system named is Leishmania mexicana. Briefly: Reduction in Leishmania mexicana infection in mouse J774 macrophage at 2 uM. The arrangement: scale not given: the % may be the effect or the level left. It counts as functional. The method in brief:
as §1

Assay [9] has as its system Leishmania mexicana. Briefly: Reduction in Leishmania mexicana infection in mouse J774 macrophage at 4 uM. Set-up: scale not given: the % may be the effect or the level left. It counts as functional. A digest of the protocol: as §1

With `O=C(O)c1ccccc1C(=O)NCCNc1ccc(C(F)(F)F)cn1`, the IC50 – broadly, the midpoint of a concentration-inhibition curve – in the assay with Leishmania donovani [1] was more than 100 µM. Regarding `Cc1cc(Sc2nnc3oc(O)cc(C)c2-3)c(C)cc1Cl`, in the assay with Leishmania donovani [1], the IC50 came out at 39 µM. As to `Cc1cc(C)c(-n2nnnc2SCc2ccc(C(F)(F)F)cc2)c(C)c1`, half-maximal inhibition in the assay with Leishmania donovani [1] (IC50) was put at 32 µM. The same measure, in the same setting: then `Cc1nc(-c2ccc(S(=O)(=O)Nc3ccc(Br)cc3Cl)s2)cs1`, with 66.6 µM. `COc1cc(C2SCCS2)cc(Br)c1Oc1cc(C)c(C(F)(F)F)cc1[N+](=O)[O-]` had an IC50 with Leishmania donovani [1] of more than 100 µM. The same measure, in the same setting: then `COc1ccccc1NC(=O)CSCc1cnc(C)c(O)c1O`, with more than 100 µM. In the assay with Leishmania donovani [1], `Cc1cc(C(=O)O)c(Sc2nccn2-c2ccc(Cl)cc2Cl)nc1C#N` returned an IC50 of 21 µM. As to `O=S(=O)(c1ccc(Cl)cc1)N1CCCN(Cc2ccc(Cl)cc2Cl)CC1`, in the assay with Leishmania donovani [1], the IC50 amounted to 72 µM. As for `C[C@@H]1[C@H](O)[C@@H](C)/C=C/C=C/C=C/C=C/C=C/C=C/C=C/[C@H](O[C@@H]2O[C@H](C)[C@@H](O)[C@H](N)[C@@H]2O)C[C@@H]2O[C@](O)(C[C@@H](O)C[C@@H](O)[C@H](O)CC[C@@H](O)C[C@@H](O)CC(=O)O[C@H]1C)C[C@H](O)[C@H]2C(=O)O` [AMPHOTERICIN B], the results for the Activity in the assay on Leishmania mexicana [2], in the assay with Leishmania mexicana [3] and in the assay with Leishmania mexicana [4] were 76%, 44% and 96%, respectively. The compound `COc1ccc(CCNc2ccc(C(F)(F)F)cc2[N+](=O)[O-])cc1OC` registered an IC50 with Leishmania donovani [1] of more than 100 µM. On to `O=[N+]([O-])c1ccc(Oc2c(Cl)cccc2Cl)c(Cl)c1Oc1c(Cl)cccc1Cl`, for which inhibition in the assay with Leishmania donovani [1] was half-maximal at 80 µM (IC50). The same measure, in the same setting: then `CCCN(CCC)c1c([N+](=O)[O-])cc(S(=O)(=O)Nc2cccc(F)c2)cc1[N+](=O)[O-]`, with 2.5 µM. Still for that read-out and setting: then `CCCCN(CCCC)c1c([N+](=O)[O-])cc(S(=O)(=O)Nc2ccc(F)cc2)cc1[N+](=O)[O-]`, with 5.6 µM. Consider `Cc1cc(S(=O)(=O)c2c([N+](=O)[O-])cc(C(F)(F)F)cc2[N+](=O)[O-])c(Cl)cc1Cl`, for which the IC50 worked out at 2.3 µM in the assay with Leishmania donovani [1] and 24 µM with Vero.

Compound `O=S(=O)(Nc1ccc(Oc2ccc(C(F)(F)F)cc2)cc1)c1cc(Cl)c(Cl)cc1Cl` gave an IC50 with Leishmania donovani [1] of 25 µM. On to `CSc1cccc(-n2c(S)nnc2CCc2ccc(O)cc2)c1`, for which the IC50 in the assay with Leishmania donovani [1] was more than 100 µM. For the compound `CC(=O)c1ccc(OCc2ccc(Cl)c(Cl)c2)c([N+](=O)[O-])c1`, the IC50 with Leishmania donovani [1] is more than 100 µM. On to `OC(CNCc1ccc(Cl)cc1Cl)Cn1c(-c2ccc(F)cc2)cc2ccccc21` (stereo not drawn), for which 37 µM corresponded to half-maximal inhibition in the assay with Leishmania donovani [1] (IC50). In turn, `COc1ccc([N+](=O)[O-])c(OC)c1C(=O)NCCCn1ccnc1` displayed an IC50 in the assay with Leishmania donovani [1] of more than 100 µM.

Compound `O=C(CSCc1cccc(C(F)(F)F)c1)c1ccc(OCc2ccc(F)cc2)cc1` yielded an IC50 in the assay on Leishmania donovani [1] of more than 100 µM. Turning to `Cc1cc(Sc2c([N+](=O)[O-])cc(C(F)(F)F)cc2[N+](=O)[O-])c(Cl)cc1Cl`, the outcome in the assay with Leishmania sp. and in the assay with Leishmania donovani [5] was inactive. For the same compound, the Activity was 68% with Leishmania mexicana [6], 1583 in the assay on Leishmania donovani [7], 13% in the assay with Leishmania mexicana [8] and 43% in the assay on Leishmania mexicana [9]. Besides, the IC50 was 0.5 µM with Leishmania donovani [1] and 5.3 µM in the assay with Vero.

In the case of `O=C1NC(=O)c2c1ccc(Sc1c(Cl)cccc1Cl)c2[N+](=O)[O-]`, in the assay on Leishmania donovani [1], the IC50 turned out to be 60 µM.

`CCCCN(CCCC)c1c([N+](=O)[O-])cc(S(=O)(=O)Nc2cccc(F)c2)cc1[N+](=O)[O-]`: the IC50 with Leishmania donovani [1] was found to be 5.7 µM.
